Columns and labels:
[1] = biological target: T1, Dihydrofolate reductase (Homo sapiens, UniProt P00374); assay: Inhibition of dihydrofolate reductase(DHFR) enzyme from human leukemic lymphoblasts.
T1 sequence (P00374 whole entry): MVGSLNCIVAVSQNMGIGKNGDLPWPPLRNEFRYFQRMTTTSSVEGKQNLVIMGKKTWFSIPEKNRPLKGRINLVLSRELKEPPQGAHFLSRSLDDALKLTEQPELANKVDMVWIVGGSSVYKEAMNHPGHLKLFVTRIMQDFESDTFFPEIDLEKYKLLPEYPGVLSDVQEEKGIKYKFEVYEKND
Outline: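 Spectrophotometric read-out at 340 nm. Enzyme was DHFR purified from human leukemic lymphoblasts (WI-L2/M4).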

[2] = system: L1210; assay: Inhibitory activity against growth of L1210 murine leukemic cells; type: functional, cell-based; details: Mus musculus
Outline: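 Growth inhibition was measured by an adapted tetrazolium salt method after 48-h exposure. Cells were grown in RPMI 1640 with 10% fetal bovine serum plus antibiotics. Results are expressed as IC50.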

[3] = Inhibitory activity against growth of WI-L2 human leukemic cells; details: WIL2

Row | SMILES | IC50 [1] | IC50 [2] | IC50 [3]
1 | CN(Cc1cnc2nc(N)nc(N)c2n1)c1ccc(C(=O)NC(CCCNCC(=O)O)C(=O)O)cc1 (centres undefined) | 50 nM | 1100 nM | 4300 nM
2 | NCCCC(NC(=O)c1ccc(NCc2ccc3nc(N)nc(N)c3c2)cc1)C(=O)O (centres undefined) | – | 280 nM | 180 nM
3 | NCCCC(NC(=O)c1ccc(NCc2ccc3nc(N)nc(N)c3n2)cc1)C(=O)O (centres undefined) | – | 660 nM | –
4 | NCCCC(NC(=O)c1ccc(NCc2cnc3nc(N)nc(N)c3c2)cc1)C(=O)O (centres undefined) | 27 nM | 1400 nM | 860 nM
5 | NCCCC(NC(=O)c1ccc(NCc2ccc3nc(N)nc(O)c3c2)cc1)C(=O)O (centres undefined) | 750 nM | > 5000 nM | –
6 | CN(Cc1cnc2nc(N)nc(N)c2n1)c1ccc(C(=O)NC(CCCN)C(=O)O)cc1 (centres undefined) | 160 nM | – | –
7 | NCCCC(NC(=O)c1ccc(NCc2cnc3nc(N)nc(O)c3c2)cc1)C(=O)O (centres undefined) | – | > 5000 nM | –
8 | NCCCC(NC(=O)c1ccc(NCc2cnc3nc(N)nc(N)c3n2)cc1)C(=O)O (centres undefined) | – | – | 2600 nM

From ChEMBL document CHEMBL1125675, “Synthesis and in vitro biological activity of new deaza analogues of folic acid, aminopterin, and methotrexate with an L-ornithine side chain” (J Med Chem, 1991)
